Assay results taken from ChEMBL document CHEMBL3351969, “Chalcone based azacarboline analogues as novel antitubulin agents: design, synthesis, biological evaluation and molecular modelling studies” (Eur J Med Chem, 2014).
The source made the active and inactive calls. The calls are words filed in the database; no cut-off is given here.

How the values were obtained:
COLO 205 [1] = experiment: Cytotoxicity against human COLO205 cells assessed as growth inhibition at 50 uM after 48 hrs by sulforhodamine B assay; assay type: functional; settings: for inhibition of growth at 50 µM: COLO 205, 48 h, read-out: GI
Outline: (§1)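 Single-point SRB screen at 50 µM. Cells were seeded and grown 24 h at 37°C in a CO2 incubator, then exposed to compound in complete medium for 48 h. Cells were fixed with 50% TCA for 1 h at 4°C, water-washed, and stained with 0.4% SRB in 1% acetic acid for 30 min. After 1% TCA washes, dye was dissolved in Tris-HCl (0.01 M, pH 10.4) and OD read at 540 nm.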

THP-1 [2] = experiment: Cytotoxicity against human THP1 cells assessed as growth inhibition at 50 uM after 48 hrs by sulforhodamine B assay; assay type: functional; settings: for inhibition of growth at 50 µM: THP-1, 48 h, read-out: GI; outline: as §1
A549 = experiment: Cytotoxicity against human A549 cells assessed as growth inhibition at 50 uM after 48 hrs by sulforhodamine B assay; assay type: functional; settings: for inhibition of growth at 50 µM: A549, 48 h, read-out: GI; outline: as §1
HCT-116 = experiment: (§2) Cytotoxicity against human HCT116 cells assessed as growth inhibition at 50 uM after 48 hrs by sulforhodamine B assay; assay type: functional; outline: as §1
[3] = Cytotoxicity against human HCT116 cells assessed as growth inhibition after 48 hrs by sulforhodamine B assay; assay type: functional, cell-based; settings: HCT-116, 48 h
Outline: (§3)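 SRB growth assay with compound dilutions over several concentrations. Cells were pre-grown 24 h at 37°C in a CO2 incubator, then exposed for 48 h. Cells were fixed with 50% TCA (1 h, 4°C) and stained with 0.4% SRB in 1% acetic acid for 30 min. Bound dye was solubilised in 0.01 M Tris-HCl (pH 10.4) and read at 540 nm. Percent inhibition versus untreated (blank-subtracted) was used to calculate IC50.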

[4] = as §2; assay type: functional; settings: HCT-116, 48 h, read-out: GI; outline: as §1
THP-1 [5] = experiment: Cytotoxicity against human THP1 cells assessed as growth inhibition after 48 hrs by sulforhodamine B assay; assay type: functional, cell-based; settings: THP-1, 48 h; outline: as §3
COLO 205 [6] = experiment: Cytotoxicity against human COLO205 cells assessed as growth inhibition after 48 hrs by sulforhodamine B assay; assay type: functional, cell-based; settings: COLO 205, 48 h; outline: as §3

Compound	growth inhibition (GI) (COLO 205 [1])	inhibition of growth at 50 µM (THP-1 [2]) [%]	growth inhibition (GI) (A549)	growth inhibition (GI) (HCT-116)	IC50 [3] [µM]	inhibition of growth at 50 µM (COLO 205 [1]) [%]	inhibition of growth at 50 µM (A549) [%]	inhibition of growth at 50 µM [4] [%]	IC50 (THP-1 [5]) [µM]	IC50 (COLO 205 [6]) [µM]	growth inhibition (GI) (THP-1 [2])
CC(=O)n1c2cc(Br)cc(Br)c2c2cc(-c3ccccc3)nnc21	inactive	21	inactive	inactive							
CC(=O)n1c2cccc(Cl)c2c2cc(-c3ccc4ccccc4c3)nnc21		68			16.2	41	19	45	14	17.6	
CC(=O)n1c2cccc(Br)c2c2cc(-c3ccc4ccccc4c3)nnc21		40				14	8	18			
CC(=O)n1c2cccc(I)c2c2cc(-c3ccccc3)nnc21	inactive	20	inactive	inactive							
COc1ccc(-c2cc3c4c(Cl)cccc4n(C(C)=O)c3nn2)cc1OC		71	inactive		15.8	54		49	13.8	17.2	
CC(=O)n1c2cccc(I)c2c2cc(-c3ccc(Br)cc3)nnc21	inactive		inactive	inactive							inactive
CC(=O)n1c2cccc(Br)c2c2cc(-c3ccc(Cl)cc3)nnc21	inactive		inactive	inactive							inactive
CC(=O)Nc1ccccc1-c1cc2c3ccccc3n(C(C)=O)c2nn1		51	inactive			50		49			
CC(=O)n1c2cccc(Cl)c2c2cc(-c3cccc4ccccc34)nnc21		65			15.7	40	18	44	14.1	18	
CC(=O)n1c2cccc(Br)c2c2cc(-c3ccc(Br)cc3)nnc21	inactive		inactive	inactive							inactive
CC(=O)n1c2cc(Br)cc(Br)c2c2cc(-c3ccc(F)cc3)nnc21	inactive		inactive	inactive							inactive
CC(=O)n1c2cccc(Cl)c2c2cc(-c3ccccc3)nnc21		50	inactive			22		29			
COc1ccc(-c2cc3c4c(I)cccc4n(C(C)=O)c3nn2)cc1		22	inactive	inactive		9					
COc1cc(-c2cc3c4c(I)cccc4n(C(C)=O)c3nn2)cc(OC)c1OC		40				24	19	23			
CC(=O)n1c2ccccc2c2cc(-c3ccc(Br)cc3)nnc21		25	inactive			20		24			
CC(=O)n1c2cccc(Cl)c2c2cc(-c3ccc(Cl)cc3)nnc21		19				12	5	17			
COc1ccc(-c2cc3c4ccccc4n(C(C)=O)c3nn2)cc1		81			5.23	72	10	72	3.45	6.63	
COc1cc(-c2cc3c4c(Cl)cccc4n(C(C)=O)c3nn2)cc(OC)c1OC		77	inactive		15.7	59		66	13.4	17	
CC(=O)n1c2cccc(I)c2c2cc(-c3ccc([N+](=O)[O-])cc3)nnc21	inactive		inactive	inactive							inactive
CC(=O)n1c2cccc(Cl)c2c2cc(-c3ccc(Br)cc3)nnc21		15	inactive	inactive		10					

Compound	growth inhibition (GI) (COLO 205 [1])	inhibition of growth at 50 µM (THP-1 [2]) [%]	growth inhibition (GI) (A549)	growth inhibition (GI) (HCT-116)	IC50 [3] [µM]	inhibition of growth at 50 µM (COLO 205 [1]) [%]	inhibition of growth at 50 µM (A549) [%]	inhibition of growth at 50 µM [4] [%]	IC50 (THP-1 [5]) [µM]	IC50 (COLO 205 [6]) [µM]	growth inhibition (GI) (THP-1 [2])
CC(=O)n1c2ccccc2c2cc(-c3cccs3)nnc21		76			6.17	69	10	71	4.31	7.15	
CC(=O)Nc1cccc(-c2cc3c4ccccc4n(C(C)=O)c3nn2)c1		49	inactive			47		48			
CC(=O)n1c2cccc(I)c2c2cc(-c3cccc4ccccc34)nnc21	inactive	29	inactive	inactive							
CC(=O)n1c2cc(Br)cc(Br)c2c2cc(-c3ccc(Br)cc3)nnc21	inactive		inactive	inactive							inactive
CC(=O)n1c2cccc(Br)c2c2cc(-c3cccc4ccccc34)nnc21		44				12	9	18			
CC(=O)n1c2cccc(Cl)c2c2cc(-c3ccc([N+](=O)[O-])cc3)nnc21	inactive	14	inactive	inactive							
COc1cc(-c2cc3c4c(Br)cccc4n(C(C)=O)c3nn2)cc(OC)c1OC		59				36	17	43			
COc1ccc(-c2cc3c4c(I)cccc4n(C(C)=O)c3nn2)cc1OC		33				14	11	13			
COc1ccc(-c2cc3c4c(Br)cccc4n(C(C)=O)c3nn2)cc1OC		51				21	11	23			
CC(=O)n1c2cc(Br)cc(Br)c2c2cc(-c3ccc4ccccc4c3)nnc21	inactive	26	inactive	inactive							
CC(=O)n1c2cccc(I)c2c2cc(-c3ccc(Cl)cc3)nnc21	inactive		inactive	inactive							inactive
CC(=O)n1c2ccccc2c2cc(-c3ccc(F)cc3)nnc21		42	inactive			40		36			
CC(=O)n1c2cccc(I)c2c2cc(-c3ccc4ccccc4c3)nnc21	inactive	25	inactive	inactive							
CC(=O)n1c2cccc(Cl)c2c2cc(-c3ccc[nH]3)nnc21		53				34	16	37			
CC(=O)n1c2ccccc2c2cc(-c3ccc(Cl)cc3)nnc21		39	inactive			35		35			
CC(=O)n1c2cccc(Br)c2c2cc(-c3ccc([N+](=O)[O-])cc3)nnc21	inactive		inactive	inactive							inactive
COc1ccc(-c2cc3c4c(Br)cccc4n(C(C)=O)c3nn2)cc1		35				10	7	17			
CC(=O)n1c2cccc(Br)c2c2cc(-c3ccccc3)nnc21	inactive	27	inactive	inactive							
CC(=O)n1c2cc(Br)cc(Br)c2c2cc(-c3cccc4ccccc34)nnc21	inactive	24	inactive	inactive							
CC(=O)n1c2ccccc2c2cc(-c3ccc([N+](=O)[O-])cc3)nnc21		19	inactive			17		19			
